The target of the first test is T1, Deoxyhypusine synthase (Homo sapiens, UniProt P49366).
T1 sequence (P49366 whole entry): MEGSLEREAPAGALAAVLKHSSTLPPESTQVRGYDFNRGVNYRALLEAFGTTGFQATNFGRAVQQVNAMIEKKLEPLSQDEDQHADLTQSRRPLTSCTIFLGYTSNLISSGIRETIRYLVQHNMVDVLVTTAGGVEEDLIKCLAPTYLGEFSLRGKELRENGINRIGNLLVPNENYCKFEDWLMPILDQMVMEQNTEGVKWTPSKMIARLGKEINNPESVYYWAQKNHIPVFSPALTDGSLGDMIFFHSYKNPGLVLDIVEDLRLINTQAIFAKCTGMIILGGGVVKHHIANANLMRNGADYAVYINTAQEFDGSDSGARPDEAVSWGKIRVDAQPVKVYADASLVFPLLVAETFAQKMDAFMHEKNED
The test is described as follows: Inhibition of human N-terminal His6-tagged TEV protease site linked DHPS expressed in Escherichia coli BL21 (DE3) assessed as reduction in radiolabelled amino-butylidene incorporation in eIF5A using [3H]Spermidine trichloride as substrate after 90 to 120 mins in presence of eIF5A and 14 uM NAD+ by Topcount scintillation counting method. The essentials: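 Reaction run 120 min at room temperature, quenched with GC-7, and bound to streptavidin plates for 90–120 min. Plates washed and scintillation-counted. IC50 with 95% CI from nonlinear regression of percent inhibition.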
What is called IC50 is the concentration that gives 50% inhibition. With `N=C(N)NCCCCCCCN`, the half-maximal inhibitory concentration (IC50) stood at 0.14 µM.
Regarding `O=C(Nc1cccc2[nH]ccc12)c1ccc2ccccc2c1`, the IC50 is more than 100 µM.
The same measure, in the same setting: as for `CC(C)(C)c1ccc(S(=O)(=O)Nc2cccc3[nH]ccc23)cc1`, the figure is more than 100 µM; as for `O=C(Nc1cccc2[nH]ccc12)c1cc2ccccc2o1`, more than 100 µM; as for `NC(=O)c1ccc2cc(C(=O)Nc3cccc4[nH]ccc34)sc2c1`, 11 µM.
Still for that read-out and setting: as for `N#Cc1ccc2cc(C(=O)Nc3cccc4[nH]ccc34)sc2c1`, the figure is 0.43 µM; as for `CC(C)(C)c1ccc(NC(=O)c2cccc3[nH]ccc23)cc1`, 99 µM.
The same measure, in the same setting: as for `CC(C)(C)c1ccc(C(=O)Nc2cccc3[nH]ccc23)cc1`, the figure is 0.84 µM; as for `CC(C)(C)c1ccc(C(=O)Nc2cccc3c2CCN3)cc1`, more than 100 µM; as for `CC(C)(C)c1ccc(C(=O)Nc2cccc3cn[nH]c23)cc1`, more than 100 µM.
Turning to `O=C(Nc1cccc2[nH]ccc12)c1cc2ccc(Cl)cc2s1`, the IC50 came to 0.12 µM.
Still for that read-out and setting: as for `O=C(Nc1cccc2[nH]ccc12)c1cc2ccccc2s1`, the figure is 2.3 µM.
Same read-out and setting: with `O=C(Nc1cccc2[nH]ccc12)c1cc2cccc(Br)c2s1` the figure was more than 100 µM; with `O=C(Nc1cccc2[nH]ccc12)c1ccccc1`, more than 100 µM; with `O=C(Nc1cccc2[nH]ccc12)c1cc2cc(Br)ccc2s1`, more than 100 µM.
Still for that read-out and setting: with `O=C(Nc1cccc2[nH]ccc12)c1cc2ccc(I)cc2s1` the figure was 0.092 µM; with `CC(C)(C)c1ccc(NC(=O)Nc2cccc3[nH]ccc23)cc1`, more than 100 µM.
Regarding `O=C(Nc1cccc2[nH]ccc12)c1cc2ccc(Br)cc2s1`, the concentration for half-maximal inhibition (IC50) is 0.062 µM.
The same measure, in the same setting: with `CC(C)(C)c1ccc(C(=O)Nc2cccc3[nH]ncc23)cc1` the figure was 22 µM; with `CC(C)(C)c1ccc(C(=O)Nc2cccc3c2CC(=O)N3)cc1`, 42 µM; with `CC(C)(C)c1ccc2cc(C(=O)Nc3cccc4[nH]ccc34)sc2c1`, 5.4 µM.

In the next test the target is T1, Deoxyhypusine synthase. The experiment in a line: Competitive inhibition of human N-terminal His6-tagged TEV protease site linked DHPS expressed in Escherichia coli BL21 (DE3) assessed as reduction in radiolabelled amino-butylidene incorporation in eIF5A using 100 uM of [3H]Spermidine trichloride as substrate after 90 to 120 mins in presence of eIF5A and 14 uM NAD+ by Topcount scintillation counting method. In a few lines:
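Human DHPS expressed in E. coli, Ni-affinity purified, His-tag removed by TEV protease, then size-exclusion purified; 24 nM enzyme. Run with 1 µM eIF5A, 14 µM NAD+, 100 µM [3H]-spermidine (high-spermidine condition), 1 mM DTT, 50 mM Tris-HCl pH 8.0, 120 min at room temperature. Stopped with GC-7, captured on streptavidin plates, PBS-washed, scintillation counted. IC50 from nonlinear regression, 95% CI.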
With `O=C(Nc1cccc2[nH]ccc12)c1cc2ccc(Br)cc2s1`, the IC50 came out at 6.9 µM.

The target in another test is T1, Deoxyhypusine synthase. The test is described as follows: Competitive inhibition of human N-terminal His6-tagged TEV protease site linked DHPS expressed in Escherichia coli BL21 (DE3) assessed as reduction in radiolabelled amino-butylidene incorporation in eIF5A using 2 uM of [3H]Spermidine trichloride as substrate after 90 to 120 mins in presence of eIF5A and 250 uM NAD+ by Topcount scintillation counting method. In a few lines: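 Human DHPS (His-tagged, tag removed with TEV, purified by Ni-affinity and size exclusion), 24 nM, with 1 µM eIF5A, 2 µM [³H]-spermidine (38.5 Ci/mmol) and 250 µM NAD⁺ (×18 Km). Reaction run 120 min at room temperature, stopped with GC-7, and captured on streptavidin plates for 90–120 min. Plates washed with PBS and counted by scintillation. IC50 from nonlinear regression of percent inhibition.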
With `N=C(N)NCCCCCCCN`, the half-maximal inhibitory concentration (IC50) amounted to 0.5 µM.
`CC(C)(C)c1ccc(C(=O)Nc2cccc3[nH]ccc23)cc1`: the concentration for half-maximal inhibition (IC50) was found to be 38 µM.
The same measure, in the same setting: as for `O=C(Nc1cccc2[nH]ccc12)c1cc2ccc(Br)cc2s1`, the figure is 56 µM.

Source of the values: ChEMBL document CHEMBL4354863, “Discovery of Novel Allosteric Inhibitors of Deoxyhypusine Synthase” (J Med Chem, 2020).
